Experiments:
DLD-1 = assay: Concentration required to inhibit 50% of farnesylation of H-Ras in DLD-1 cells; format: functional, cell-based; details: Homo sapiens
[1] = molecular target: Protein farnesyltransferase (Bos taurus, UniProt P29702+P49355); assay: Inhibit of purified bovine Farnesyl protein transferase.; format: protein-complex assay
How it was run: (§1)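 Isolated-enzyme inhibition assays (FPTase, and GGPTase I for the GGPTase lines) were run by a previously published method, with n=2 determinations per compound. The read-out is the IC50 in nM.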

[2] = Concentration required to inhibit 50% of GGPTase enzyme activity; how it was run: as §1

Structure (SMILES)	IC50 (DLD-1) [nM]	IC50 [1] [nM]	IC50 [2] [nM]
O=C(c1ccc(Cl)s1)N1CCN(c2ccc(N(Cc3cnc[nH]3)S(=O)(=O)c3ccccc3)cc2)CC1	–	600	–
O=S(=O)(c1ccccc1)N(Cc1c[nH]cn1)c1ccc(N2CCN(C(=S)Nc3ccccc3)CC2)cc1	–	600	> 1000
O=C(NC1CCCCC1)N1CCN(c2ccc(N(Cc3cnc[nH]3)S(=O)(=O)c3ccccc3)cc2)CC1	–	1000	–
O=S(=O)(c1ccccc1)N(Cc1c[nH]cn1)c1ccc(N2CCN(C(=S)NCCc3ccccc3)CC2)cc1	–	100	> 1000
CC(C)C/N=C(\S)N1CCN(c2ccc(N(Cc3c[nH]cn3)S(=O)(=O)c3ccccc3)cc2)CC1	800	–	> 1000
O=C(NCc1ccccc1)N1CCN(c2ccc(N(Cc3cnc[nH]3)S(=O)(=O)c3ccccc3)cc2)CC1	–	600	–
O=S(=O)(c1ccccc1)N(Cc1c[nH]cn1)c1ccc(N2CCN(C(=S)NCc3ccccc3)CC2)cc1	–	60	> 1000
O=S(=O)(c1ccccc1)N(Cc1c[nH]cn1)c1ccc(N2CCN(C(=S)NCC3CCCCC3)CC2)cc1	–	30	> 1000
N#Cc1ccc(Cn2cncc2CNc2ccc(N3CCN(C(=O)c4ccc(Cl)s4)CC3)cc2)cc1	–	70	–
O=S(=O)(c1ccccc1)N(Cc1c[nH]cn1)c1ccc(N2CCN(C(=S)NC3CCCCC3)CC2)cc1	1000	20	> 1000
O=C(Nc1ccccc1)N1CCN(c2ccc(N(Cc3cnc[nH]3)S(=O)(=O)c3ccccc3)cc2)CC1	–	1000	–

Results, then the compound that gave them:

IC50 (DLD-1) [nM]	IC50 [1] [nM]	IC50 [2] [nM]	Structure (SMILES)
200	–	–	N#Cc1ccc(Cn2cncc2CN(c2ccc(N3CCN(C(=O)c4ccc(Cl)s4)CC3)cc2)S(=O)(=O)c2ccccc2)cc1
–	20	–	N#Cc1ccc(Cn2cncc2CN(Cc2cccc(F)c2)c2ccc(N3CCN(C(=O)c4ccc(Cl)s4)CC3)cc2)cc1
7	2	700	COc1cccc(C(=O)N(Cc2cncn2Cc2ccc(C#N)cc2)c2ccc(N3CCN(C(=O)c4ccc(Cl)s4)CC3)cc2)c1
3	–	> 1000	N#Cc1ccc(Cn2cncc2CN(C(=O)c2ccccc2)c2ccc(N3CCN(C(=O)c4ccc(Cl)s4)CC3)cc2)cc1
> 10000	2	–	COc1ccccc1C(=O)N(Cc1cncn1Cc1ccc(C#N)cc1)c1ccc(N2CCN(C(=O)c3ccc(Cl)s3)CC2)cc1
20	–	–	N#Cc1ccc(Cn2cncc2CN(C(=O)c2ccccc2F)c2ccc(N3CCN(C(=O)c4ccc(Cl)s4)CC3)cc2)cc1
80	2	–	COc1ccc(C(=O)N(Cc2cncn2Cc2ccc(C#N)cc2)c2ccc(N3CCN(C(=O)c4ccc(Cl)s4)CC3)cc2)cc1
2	2	> 1000	N#Cc1ccc(Cn2cncc2CN(C(=O)c2cccc(Cl)c2)c2ccc(N3CCN(C(=O)c4ccc(Cl)s4)CC3)cc2)cc1
6	–	> 1000	N#Cc1ccc(Cn2cncc2CN(C(=O)c2cccc(F)c2)c2ccc(N3CCN(C(=O)c4ccc(Cl)s4)CC3)cc2)cc1
–	70	–	N#Cc1ccc(Cn2cncc2CN(Cc2ccc(F)cc2)c2ccc(N3CCN(C(=O)c4ccc(Cl)s4)CC3)cc2)cc1

Source: ChEMBL document CHEMBL1136706, “Synthesis and evaluation of a novel series of farnesyl protein transferase inhibitors as non-peptidic CAAX tetrapeptide analogues” (Bioorg Med Chem Lett, 2003)
